Results as given in paper PMC2151501 (The Journal of General Physiology, 2006).
Entries after “also recorded” stand apart in the source; their conditions may differ. No end group written: not given here.

Assays:
[1] = molecular target: hNav1.5-CW/F1760K mutant Na+ channels (Homo sapiens, UniProt Q14524, A410W/F1760K/L409C); conditions: ref Wang and Wang, cited from earlier work
[2] = system: voltage-gated Na+ channels; conditions: ref Catterall, 1980; Wang and Wang, 2003; Strichartz, et al., 1987; cited from earlier work
[3] = molecular target: T1, inactivation-deficient hNav1.5-CW mutant Na+ channels (Homo sapiens, UniProt Q14524, A410W/L409C); assay: On and off rates of β4_154–167 binding at 50 mV; format: cell-based
Procedure, shortened: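 HEK293t cells transiently co-expressing inactivation-deficient hNav1.5-CW with rat β1, whole-cell clamp at 22–24°C, holding −140 mV. Peptide was included in the pipette solution (NaF/NaCl/EGTA/HEPES, pH 7.2) at 25–250 μM. The time-dependent block at 50 mV was fitted single-exponentially. 1/τ was plotted against concentration and fitted by linear regression: slope gave kon, intercept gave koff; n = 5.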

[4] = molecular target: T2, hNav1.5-CW inactivation-deficient mutant Na+ channels (Homo sapiens, UniProt Q14524, A410W/L409C); assay: Use-dependent block during repetitive pulses; format: cell-based; conditions: for use-dependent block of peak currents, 20 ms pulses: β4_154–167 n = 6, acetyl-KIFMK-amide n = 5
Shaker K+ channels = conditions: 50 mV, ref Murrell-Lagnado and Aldrich, 1993; cited from earlier work
[5] = molecular target: T3, inactivation-deficient hNav1.5-L409C/A410W (hNav1.5-CW) Na+ channels (Homo sapiens, UniProt Q14524, A410W/L409C); format: cell-based; conditions: intracellular peptide, 50 mV; 25–250 μM for β4_154–167
Procedure, shortened: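 Transiently transfected HEK293t cells (calcium phosphate; CD8 bead selection; used 1–4 d) expressing hNav1.5-L409C/A410W with rat β1. Peptide at 25–250 μM was dialysed via the pipette. Whole-cell currents were recorded at 50 mV from −140 mV holding, at 22–24°C. Decay was fitted with a single exponential. Steady-state block was taken ∼30 min after break-in.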

[6] = molecular target: T1, inactivation-deficient hNav1.5-CW mutant Na+ channels; assay: Resurgent Na+ currents near the activation threshold; format: cell-based; conditions: 2 mM in pipette, −80 to −20 mV, five cells
Procedure, shortened: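 Whole-cell recording at room temperature (22–24°C) from transfected HEK293t cells expressing hNav1.5-CW plus rat β1, with 2 mM acetyl-peptide in the internal solution. After the test pulse, tail currents were recorded at −80 to −20 mV in 20-mV steps. Bath: 65 mM NaCl, 85 mM choline Cl, 2 mM CaCl2, 10 mM HEPES, pH 7.4. Five cells.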

[7] = molecular target: T2, hNav1.5-CW inactivation-deficient mutant Na+ channels; assay: Unblocking upon repolarization, two-pulse protocol; format: cell-based; conditions: 2 mM in pipette
Procedure, shortened: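 Whole-cell hNav1.5-CW currents were recorded in HEK293t cells at room temperature with 2 mM peptide in the pipette. A two-pulse protocol with a 10-ms interpulse interval was used. Peak current amplitude at the second pulse was compared with that at the first.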

[8] = system: BTX-modified wild-type hNav1.5 Na+ channels; assay: Time-dependent block of BTX-modified wild-type Na+ currents; format: cell-based; conditions: 4 μM BTX; acetyl-KIFMK-amide 2 mM, β4_154–167 1 mM, after 2,000 pulses
Procedure, shortened: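 Channels were modified by 4 μM BTX (final, from 0.5 mM DMSO stock) in the pipette, which also held either 2 mM acetyl-KIFMK-amide or 1 mM peptide. Cells were held at −140 mV and depolarized to 50 mV. The maintained-to-peak current ratio at 50 mV was measured. Five to six cells.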

[9] = molecular target: T3, inactivation-deficient hNav1.5-L409C/A410W (hNav1.5-CW) Na+ channels; conditions: ref Eaholtz et al., 1994; Tang et al., 1996; Wang and Wang, 2005; cited from earlier work
[10] = system: inactivation-deficient rNav1.2 Na+ channels; conditions: ref Eaholtz et al., 1994; Tang et al., 1996; Wang and Wang, 2005; cited from earlier work
[11] = system: Na+ channels in dissociated neurons; conditions: ref Grieco and Raman, 2004; cited from earlier work
[12] = 2 mM in pipette, 50 mV/20 ms at 1 Hz

Batrachotoxin [BTX]
sensitivity of hNav1.5-CW/F1760K to BTX (in words) [1]; 2003: BTX-resistant
effect of BTX on voltage-gated Na+ channels (in words) [2]: eliminates the fast inactivation of voltage-gated Na^+ channels

KKLITFILKKTREK [β4_154–167]
koff ([3]; read-out: off rate (koff) of binding): 49.1 s⁻¹
kon ([3]; read-out: on rate (kon) of binding): 1.01e+07 M⁻¹ s⁻¹
use-dependent block of peak currents, 20 ms pulses [4, 12]: 2.9 ± 1.6%

ShB peptide: the first 20 amino acids on the NH2 terminus of the Shaker channel (MAAVAGLYGLGEDRQHRKKQ; UniProt P08510 1-20, looked up, fragment)
koff (Shaker K+ channels): 13.8 s⁻¹

acetyl-KIFMK-amide
time-dependent block of inactivation-deficient Na+ currents (in words) [5]: restored the fast inactivation phenotype in hNav1.5 inactivation-deficient Na^+ channels
resurgent tail currents near activation threshold (in words), acetyl-KIFMK-amide [6]: elicited robust resurgent currents
additional use-dependent block on outward peak and inward tail currents [4, 12]: ~65%
tail current decay relative to β4_154–167 [4, 12]: four times faster
use-dependent block of peak currents, 20 ms pulses [4, 12]: 62.4 ± 3.1%
use-dependent block, 3 ms pulses ([4]; 2 mM in pipette, repetitive pulses, 3 ms, n = 5): 28.5 ± 0.4%
fitted τ of use-dependent block, 1 ms pulses ([4]; 50 mV for 1 ms at 1 Hz, n = 5): 27.1 pulses
use-dependent block, 1 ms pulses ([4]; 50 mV for 1 ms at 1 Hz, n = 5): 15.5 ± 0.4%
fitted τ of use-dependent block, 3 ms pulses ([4]; repetitive pulses, 3 ms, n = 5): 14.5 pulses
tail current decay τ, short test pulse ([7]; short test pulse, n = 6): 0.23 ± 0.02 ms
unblocking upon repolarization (in words) ([7]; −140 mV, two-pulse protocol, 10-ms interval, six cells): also occurred rapidly
block of BTX-modified open Na+ channels (in words) [8]: resistant to β4_154–167 and acetyl-KIFMK-amide block; also recorded: little time-dependent block was found
restoration of fast inactivation, inactivation-deficient hNav1.5 (in words) [9]: can restore fast inactivation
effect of hNav1.5-F1760K on time-dependent block (in words) ([1]; hNav1.5-F1760K, 2005): hinders its time-dependent block
effect of hNav1.5-F1760K on use-dependent block (in words) ([1]; hNav1.5-F1760K, 2005): abolishes the use-dependent block
restoration of fast inactivation, rNav1.2 (in words) [10]: can restore fast inactivation

β-pompilidotoxin
effect on fast inactivation gating (in words) [11]: slowed the fast inactivation gating considerably
